Square brackets hold non-standard residues; d marks the D form. Peptide text beside a SMILES is read from it. * marks the point of attachment. Cbz = O=C(OCc1ccccc1)*
Experiments:
[1] = biological target: T1, Endothelin-1 receptor (Rattus norvegicus, UniProt P26684); test: Ability to displace [125I]ET1 from the rat endothelin A receptor expressed in rat aorta smooth muscle cells.; assay type: cell-based
T1 sequence (P26684 whole entry): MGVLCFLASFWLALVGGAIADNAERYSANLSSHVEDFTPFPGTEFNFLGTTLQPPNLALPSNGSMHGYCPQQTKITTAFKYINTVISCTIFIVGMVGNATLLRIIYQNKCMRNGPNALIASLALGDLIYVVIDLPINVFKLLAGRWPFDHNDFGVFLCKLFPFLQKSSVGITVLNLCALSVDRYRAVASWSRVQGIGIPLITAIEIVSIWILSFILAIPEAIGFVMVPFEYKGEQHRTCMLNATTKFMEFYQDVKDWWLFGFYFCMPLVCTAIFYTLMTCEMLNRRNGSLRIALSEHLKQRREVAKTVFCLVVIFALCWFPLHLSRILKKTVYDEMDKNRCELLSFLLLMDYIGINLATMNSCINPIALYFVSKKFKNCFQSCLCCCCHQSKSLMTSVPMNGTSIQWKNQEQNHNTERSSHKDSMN

[2] = biological target: T2, Endothelin receptor type B (Homo sapiens, UniProt P24530); test: Inhibitory concentration against Endothelin B receptor
T2 sequence (P24530 whole entry): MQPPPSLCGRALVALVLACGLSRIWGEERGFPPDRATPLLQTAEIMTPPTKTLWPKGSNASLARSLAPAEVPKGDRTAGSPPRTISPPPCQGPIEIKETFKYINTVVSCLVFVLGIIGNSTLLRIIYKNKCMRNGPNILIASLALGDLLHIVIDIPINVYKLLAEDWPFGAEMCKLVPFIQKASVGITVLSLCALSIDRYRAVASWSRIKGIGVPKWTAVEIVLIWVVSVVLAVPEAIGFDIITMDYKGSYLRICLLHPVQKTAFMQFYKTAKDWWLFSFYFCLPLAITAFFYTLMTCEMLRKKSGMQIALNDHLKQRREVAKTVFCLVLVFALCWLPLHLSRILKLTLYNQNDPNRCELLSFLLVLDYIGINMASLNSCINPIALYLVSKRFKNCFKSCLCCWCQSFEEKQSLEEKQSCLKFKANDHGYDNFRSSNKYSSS

[3] = biological target: T3, Endothelin-1 receptor (Homo sapiens, UniProt P25101); test: Inhibition of [125]ET-1 binding to human Endothelin A receptor expressed in vero cells; assay type: cell-based
T3 sequence (P25101 whole entry): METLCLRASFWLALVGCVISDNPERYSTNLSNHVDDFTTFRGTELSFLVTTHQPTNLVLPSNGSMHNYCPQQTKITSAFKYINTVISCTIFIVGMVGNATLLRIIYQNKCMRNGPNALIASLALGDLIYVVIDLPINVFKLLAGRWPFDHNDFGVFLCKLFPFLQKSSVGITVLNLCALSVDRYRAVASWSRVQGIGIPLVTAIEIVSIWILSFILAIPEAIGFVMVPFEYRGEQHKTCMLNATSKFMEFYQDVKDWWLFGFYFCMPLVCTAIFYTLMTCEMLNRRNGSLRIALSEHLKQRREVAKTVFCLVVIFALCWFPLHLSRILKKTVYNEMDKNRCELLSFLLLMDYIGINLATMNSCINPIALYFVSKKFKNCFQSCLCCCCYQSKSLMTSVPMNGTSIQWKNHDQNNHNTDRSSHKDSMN
How it was run: (§1)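 Vero (green monkey renal) cells grown as monolayers at 37 °C in MEM with 10% FBS, nonessential amino acids and penicillin/streptomycin under 5% CO2. Whole-cell binding was done in triplicate (2 × 10^5 cells/well) in HEPES-buffered saline at pH 7.4 with 50 pM [125I]ET-1 for 1 h. Nonspecific binding was defined with 500 nM ET-1. Compounds were tested at ca. 10^-10–10^-4 M. Bound radioactivity was collected by filtration and counted.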

[4] = biological target: T4, Endothelin-1 receptor (Homo sapiens) (UniProt P25101); test: Inhibition of [125]ET-1 binding to human ETA receptor expressed in vero cells at 10E-4 M concentration; assay type: cell-based; how it was run: as §1
T4 sequence (whole entry): T3 sequence (P25101 whole entry)

[5] = biological target: T4, Endothelin-1 receptor (Homo sapiens); conditions: Vero

Structure (SMILES) | IC50 [1] [nM] | also measured
CCc1ccc(C(=O)/C(Cc2ccccc2)=C(\C(=O)O)c2ccc3c(c2)OCO3)cc1 | 630 | 
COc1ccc(C(=O)/C(Cc2cccc(OC)c2)=C(\C(=O)O)c2ccc3c(c2)OCO3)cc1 | 3 | IC50 [2]: 260 nM
COC(=O)c1cc(S(=O)(=O)Nc2cccc(-c3cnco3)c2)oc1C |  | IC50 [3]: 6200 nM
CCOc1ccc2c(c1)[C@@H](c1ccc(OC)cc1)N(CC(=O)O)[C@@H]2c1ccc2c(c1)OCO2 | 96 | 
COc1ccc(C(=O)/C(Cc2cccc3ccccc23)=C(\C(=O)O)c2ccc3c(c2)OCO3)cc1 | 14 | 
COC1=C(C(=O)O)[C@H](c2ccc3c(c2)OCO3)Oc2ccc(OC(C)C)cc21 | 5.2 | 
COc1ccc(NC(=O)CC(CC(=O)O)c2cc(OC)c(OC)c(OC)c2)cc1 (stereo not drawn) |  | inhibition [4]: 60%
COc1cccc(C(=O)/C(Cc2ccccc2)=C(\C(=O)O)c2ccc3c(c2)OCO3)c1 | 500 | 
CCOc1cc(C/C(C(=O)c2ccc(OC)cc2)=C(/C(=O)O)c2ccc3c(c2)OCO3)cc(OCC)c1OCC | 0.12 | 
COc1ccc([C@H]2[C@H](C(=O)O)[C@@H](c3ccc4c(c3)OCO4)CN2CC(=O)NC(c2ccccc2)C(C)C)cc1 (stereo partly drawn) | 0.7 | 
COC(=O)CCCCOc1cc(C/C(C(=O)c2ccc(OC)cc2)=C(/C(=O)O)c2ccc3c(c2)OCO3)cc(OC)c1OC | 0.05 | 
COc1ccc(C(=O)/C(Cc2ccc(-c3ccccc3)cc2)=C(\C(=O)O)c2ccc3c(c2)OCO3)cc1 | 200 | 
CCCCC1=C(C(=O)O)[C@@H](c2ccc3c(c2)OCO3)Oc2ccc(OC(C)C)cc21 |  | IC50 [2]: 400 nM
C/C=C/CC[C@H]1[C@H](C(=O)O)[C@@H](c2ccc3c(c2)OCO3)CN1CC(=O)N(CCCC)CCCC | 0.78 | 
COc1ccc([C@@H]2[C@@H](CC(=O)O)[C@H](c3ccc4c(c3)OCO4)CN2CC(N)=O)cc1 | 2030 | 
COc1ccc([C@H]2[C@H](C(=O)O)[C@@H](c3ccc4c(c3)OCO4)CN2CC(=O)Nc2cccc(C)c2C)cc1 | 16 | 

Structure (SMILES) | IC50 [1] [nM] | also measured
CCCCN(CCCC)C(=O)CN1C[C@H](c2ccc3c(c2)OCO3)[C@@H](C(=O)O)[C@@H]1CCCCC(C)C | 0.29 | 
COc1ccc([C@H]2[C@H](C(=O)O)[C@@H](c3ccc4c(c3)OCO4)CN2CC(=O)NC(Cc2ccccc2)c2ccccc2)cc1 (stereo partly drawn) | 3.9 | 
COc1ccc(C(=O)/C(Cc2cc(OC)c(OC)c(OC)c2)=C(\C(=O)O)c2cc(OC)c3c(c2)OCO3)cc1 | 0.5 | 
COc1cc(/C(C(=O)O)=C(\CC2CCCCC2)C(=O)c2ccc3c(c2)OCCO3)cc2c1OCO2 | 3.5 | 
COc1ccc(C(=O)/C(Cc2ccccc2)=C(\C(=O)O)c2cc(OC)c3c(c2)OCO3)cc1 | 6.7 | 
CC(C)C[C@@H]1NC(=O)[C@@H](C(C)C)NC(=O)[C@@H]2CCCN2C(=O)[C@@H](CC(=O)O)NC(=O)[C@@H](Cc2c[nH]c3ccccc23)NC1=O (cyclo(L[dW][dD]P[dV])) |  | IC50 [5]: 25 nM
CC(C)C(NC(=O)OCc1ccccc1)C(=O)NC(Cc1ccc(O)cc1)C(=O)O (stereo not drawn) (Cbz-Val-Tyr-OH; configuration not given here) |  | IC50 [3]: 220 nM
CCOc1ccc2c(c1)[C@@H](c1ccc(OC)cc1OCC(=O)O)N(CC(=O)O)[C@@H]2c1ccc2c(c1)OCO2 | 5.4 | 
CCOc1cc(N2CCOCC2)c(OCC)cc1NS(=O)(=O)c1ccc(OC)cc1 |  | inhibition [4]: 77%
CCCCN(CCCC)C(=O)CN1C[C@H](c2ccc3c(c2)OCO3)[C@@H](CC(=O)O)[C@@H]1c1ccc(OC)cc1 | 0.5 | IC50 [2]: 5100 nM
CCCNC(=O)CN1C[C@@H](c2ccc3c(c2)OCO3)[C@H](C(=O)O)[C@H]1c1ccc(OC)cc1 | 45.3 | 
CCCCC1=C(C(=O)O)C(c2ccc3c(c2)OCO3)Oc2ccc(OC(C)C)cc21 (stereo not drawn) | 410 | 
COc1ccc(C(=O)/C(Cc2ccc(Cl)cc2)=C(\C(=O)O)c2ccc3c(c2)OCO3)cc1 | 110 | 
COc1ccc(C(=O)/C(Cc2ccccc2)=C(\C(=O)O)c2ccc3c(c2)OCO3)cc1OC | 11 | 
COc1ccc(C/C(C(=O)c2ccc(OC)cc2)=C(/C(=O)O)c2ccc3c(c2)OCO3)cc1 | 1.8 | 
